Test results: publication PMC6613170 (Proceedings of the National Academy of Sciences of the …, 2019)
One block for each molecule: values may come before it.

How the values were obtained:
CFTR = CFTR assay; type: cell-based, canine; settings: 100 nM PGE2
OX161 cells = assay: OX161 cyst assay; type: cell-based, human
[1] = test system: primary human ADPKD cells; assay: Primary human ADPKD cell viability; type: cell-based; settings: unstimulated and vasopressin-treated cultures
Outline: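 Primary epithelial cells cultured from single kidney cysts of a patient with ADPKD, kept in supplier's proprietary media. For the cyst assay, cells were grown in biogels with RenalCyte media in 96- or 384-well format. Viability was read as luminescence-based detection of ATP as a function of living cells.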

[2] = test system: primary human ADPKD cells; assay: Primary human kidney cell cyst assay; type: cell-based
Outline: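 Primary epithelial cells from single kidney cysts of an ADPKD patient are grown in biogels with RenalCyte medium. Cysts form spontaneously or with 10 nM vasopressin, across graded test compound concentrations. Cysts are counted by manual imaging or automated whole-well imaging. Values are given as SD of four treatments.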

MDCK cells [3] = assay: MDCK cyst assay; type: cell-based, canine
Ser651Asp-PDE4D5 = Ser651Asp-PDE4D5 (Homo sapiens, UniProt Q08499, S715D); assay: cAMP phosphodiesterase assay, Erk phosphomimetic mutant; type: biochemical
Outline: (§1)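 PDE4 constructs were expressed from pcDNA3.1 (mutants by site-directed mutagenesis) after lipid transfection into mammalian cells. Lysate was spun at 2,000 × g for 10 min, then 100,000 × g for 30 min, and supernatant protein was measured by BCA. cAMP hydrolysis used 200 ng–1 µg protein per reaction for 10 min, within the linear range.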

PDE4A4 = PDE4A4 (Homo sapiens, UniProt P27815); assay: cAMP phosphodiesterase assay, long isoform PDE4A4; type: biochemical; settings: compared with the other long isoforms
Outline: as §1

MDCK cells [4] = assay: DNA normalized ATP levels in MDCK cystic cultures; type: cell-based, canine; settings: MR-L2 3 µM; ± SD
PDE4C3 = PDE4C3 (Homo sapiens, UniProt Q08493); assay: cAMP phosphodiesterase assay, long isoform PDE4C3; type: biochemical
Outline: (§2)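 PDE4 constructs, including site-directed mutants, are expressed from pcDNA3.1 in transfected mammalian cells. Cells are lysed mechanically in KHEM buffer (50 mM KCl, 10 mM EGTA, 50 mM Hepes, 1.92 mM MgCl2, pH 7.4). Lysate is cleared at 2,000 × g for 10 min, then 100,000 × g for 30 min. Supernatant (200 ng–1 µg protein per reaction, BCA) is assayed for cAMP hydrolysis for 10 min under linear conditions.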

DD1-R499D-PDE4D5 = DD1-R499D-PDE4D5 (Homo sapiens, UniProt Q08499, N238A/N239A/R237A/R563D); assay: cAMP phosphodiesterase assay, dimerization-deficient mutant; type: biochemical
Outline: as §1

human long form PDE4D5 = human long form PDE4D5 (Homo sapiens, UniProt Q08499); assay: cAMP phosphodiesterase assay, long isoform PDE4D5; type: biochemical
Outline: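 Human PDE4D5 is expressed from pcDNA3.1 in transfected mammalian cells. The 100,000 × g supernatant of KHEM-buffer lysates (200 ng–1 µg protein) is assayed for cAMP hydrolysis for 10 min under linear conditions, with test compound at 3, 10, 30 and 100 µM. Velocity is analysed by Eadie–Hofstee plot to give Vmax and Km for cAMP.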

MDCK cells [5] = assay: xCELLigence impedance-based proliferation assay; type: cell-based, canine; settings: 2D culture; MR-L2 added 24 h after inception
Outline: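 MDCK cells are plated at 5,000 cells per well in 2D culture and left to adhere for 24 h. Test compound is then added, and cell number is followed by xCELLigence electrical-impedance monitoring.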

[6] = test system: short isoforms of PDE4A, B, and D families; assay: cAMP phosphodiesterase assay, short PDE4 isoforms; type: biochemical
Outline: as §2

[7] = test system: truncated core catalytic domain of PDE4D without UCR1, UCR2, and C-terminal tail; assay: cAMP phosphodiesterase assay, truncated catalytic domain construct; type: biochemical; settings: n = 4
Outline: as §2

S133D-PDE4D5 = S133D-PDE4D5 (Homo sapiens, UniProt Q08499, S197D); assay: cAMP phosphodiesterase assay, MK2 phosphomimetic mutant; type: biochemical
Outline: as §1

MDCK cells [8] = assay: cAMP ELISA in forskolin-challenged MDCK cells; type: cell-based, canine; settings: 15 min
Outline: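 MDCK cells in 2D culture (DMEM, 10% FBS) are pretreated for 1 h with test compound (3 µM), with or without roflumilast (100 nM), then challenged with forskolin (3 µM, 15 min). Intracellular and extracellular cAMP are measured with a commercial cAMP ELISA kit. Intracellular data are mean ± SD of n = 7 experiments; extracellular data come from three independent experiments.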

S126D:S133D-PDE4D5 = S126D:S133D-PDE4D5 (Homo sapiens, UniProt Q08499, S190D/S197D); assay: cAMP phosphodiesterase assay, PKA/MK2 double phosphomimetic mutant; type: biochemical; settings: relative to S126D-PDE4D5
Outline: as §2

PDE4B1 = PDE4B1 (Homo sapiens, UniProt Q07343); assay: cAMP phosphodiesterase assay, long isoform PDE4B1; type: biochemical
Outline: as §2

Sequence of human long form PDE4D5 (Q08499 1-745 isoform Q08499-6): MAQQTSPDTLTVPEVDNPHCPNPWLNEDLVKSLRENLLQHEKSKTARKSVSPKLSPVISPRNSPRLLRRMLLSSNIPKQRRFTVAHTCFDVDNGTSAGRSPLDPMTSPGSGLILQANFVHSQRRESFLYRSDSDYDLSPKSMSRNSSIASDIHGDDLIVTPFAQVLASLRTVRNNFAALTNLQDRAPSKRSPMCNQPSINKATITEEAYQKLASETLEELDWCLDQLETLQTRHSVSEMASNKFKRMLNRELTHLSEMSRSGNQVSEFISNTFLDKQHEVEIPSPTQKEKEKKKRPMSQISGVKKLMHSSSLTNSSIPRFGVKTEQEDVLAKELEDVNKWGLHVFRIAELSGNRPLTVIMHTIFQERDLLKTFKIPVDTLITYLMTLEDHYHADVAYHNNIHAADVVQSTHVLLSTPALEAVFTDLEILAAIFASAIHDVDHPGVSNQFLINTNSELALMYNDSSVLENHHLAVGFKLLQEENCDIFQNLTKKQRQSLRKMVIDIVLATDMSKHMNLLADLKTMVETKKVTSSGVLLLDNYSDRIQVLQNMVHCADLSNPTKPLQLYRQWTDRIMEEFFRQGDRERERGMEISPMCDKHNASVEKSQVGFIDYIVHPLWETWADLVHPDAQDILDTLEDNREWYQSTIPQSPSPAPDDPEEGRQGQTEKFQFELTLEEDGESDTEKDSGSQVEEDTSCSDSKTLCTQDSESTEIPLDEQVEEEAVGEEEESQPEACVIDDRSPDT
Sequence of DD1-R499D-PDE4D5 (Q08499 1-745 isoform Q08499-6 R173A/N174A/N175A/R499D): as the sequence (Q08499 1-745 isoform Q08499-6) above, with R173A, N174A, N175A, R499D counted along it
Sequence of PDE4A4 (P27815 whole entry, canonical isoform): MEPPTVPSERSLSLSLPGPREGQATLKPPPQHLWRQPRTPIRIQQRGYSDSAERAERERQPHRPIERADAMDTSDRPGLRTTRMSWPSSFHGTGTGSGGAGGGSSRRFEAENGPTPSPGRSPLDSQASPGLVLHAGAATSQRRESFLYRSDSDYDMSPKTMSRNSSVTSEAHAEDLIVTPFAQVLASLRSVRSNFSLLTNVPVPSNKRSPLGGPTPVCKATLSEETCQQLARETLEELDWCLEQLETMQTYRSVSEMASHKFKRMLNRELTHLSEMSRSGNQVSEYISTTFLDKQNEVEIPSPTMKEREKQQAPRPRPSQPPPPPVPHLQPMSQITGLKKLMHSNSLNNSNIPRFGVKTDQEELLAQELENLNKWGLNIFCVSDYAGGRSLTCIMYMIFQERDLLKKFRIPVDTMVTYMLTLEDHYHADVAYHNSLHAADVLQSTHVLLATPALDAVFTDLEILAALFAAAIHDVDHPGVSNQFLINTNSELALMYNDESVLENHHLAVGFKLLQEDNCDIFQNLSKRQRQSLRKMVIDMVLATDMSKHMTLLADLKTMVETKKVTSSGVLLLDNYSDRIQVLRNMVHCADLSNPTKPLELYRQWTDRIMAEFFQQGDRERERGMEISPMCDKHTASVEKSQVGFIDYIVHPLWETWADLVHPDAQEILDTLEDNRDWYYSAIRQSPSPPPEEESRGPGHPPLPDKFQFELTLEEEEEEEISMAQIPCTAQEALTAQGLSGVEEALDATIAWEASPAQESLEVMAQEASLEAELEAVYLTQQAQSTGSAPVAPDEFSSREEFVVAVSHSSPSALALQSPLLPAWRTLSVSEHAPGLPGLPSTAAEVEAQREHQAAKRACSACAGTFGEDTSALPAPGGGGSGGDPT
Sequence of S126D:S133D-PDE4D5 (Q08499 1-745 isoform Q08499-6 S126D/S133D): as the sequence (Q08499 1-745 isoform Q08499-6) above, with S126D, S133D counted along it
Sequence of PDE4C3 (Q08493 1-680 isoform Q08493-3, species assumed): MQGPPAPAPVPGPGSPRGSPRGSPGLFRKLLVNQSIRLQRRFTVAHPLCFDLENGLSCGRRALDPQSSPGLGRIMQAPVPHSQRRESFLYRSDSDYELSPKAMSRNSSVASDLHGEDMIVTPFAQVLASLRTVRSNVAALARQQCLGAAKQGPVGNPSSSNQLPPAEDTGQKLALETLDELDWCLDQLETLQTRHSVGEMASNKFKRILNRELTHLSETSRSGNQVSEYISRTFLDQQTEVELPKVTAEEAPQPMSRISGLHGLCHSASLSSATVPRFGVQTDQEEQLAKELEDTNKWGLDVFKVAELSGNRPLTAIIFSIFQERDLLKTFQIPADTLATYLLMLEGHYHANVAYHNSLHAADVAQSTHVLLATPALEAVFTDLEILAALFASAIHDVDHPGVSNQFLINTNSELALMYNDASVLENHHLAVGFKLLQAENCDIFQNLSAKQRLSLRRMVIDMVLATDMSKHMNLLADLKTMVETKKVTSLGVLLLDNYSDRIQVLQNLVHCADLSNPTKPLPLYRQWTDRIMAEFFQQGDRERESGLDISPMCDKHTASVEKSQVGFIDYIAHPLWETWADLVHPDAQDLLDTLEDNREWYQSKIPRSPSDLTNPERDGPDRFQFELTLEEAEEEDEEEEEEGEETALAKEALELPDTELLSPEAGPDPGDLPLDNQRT
Sequence of PDE4B1 (Q07343 whole entry, species assumed, canonical isoform): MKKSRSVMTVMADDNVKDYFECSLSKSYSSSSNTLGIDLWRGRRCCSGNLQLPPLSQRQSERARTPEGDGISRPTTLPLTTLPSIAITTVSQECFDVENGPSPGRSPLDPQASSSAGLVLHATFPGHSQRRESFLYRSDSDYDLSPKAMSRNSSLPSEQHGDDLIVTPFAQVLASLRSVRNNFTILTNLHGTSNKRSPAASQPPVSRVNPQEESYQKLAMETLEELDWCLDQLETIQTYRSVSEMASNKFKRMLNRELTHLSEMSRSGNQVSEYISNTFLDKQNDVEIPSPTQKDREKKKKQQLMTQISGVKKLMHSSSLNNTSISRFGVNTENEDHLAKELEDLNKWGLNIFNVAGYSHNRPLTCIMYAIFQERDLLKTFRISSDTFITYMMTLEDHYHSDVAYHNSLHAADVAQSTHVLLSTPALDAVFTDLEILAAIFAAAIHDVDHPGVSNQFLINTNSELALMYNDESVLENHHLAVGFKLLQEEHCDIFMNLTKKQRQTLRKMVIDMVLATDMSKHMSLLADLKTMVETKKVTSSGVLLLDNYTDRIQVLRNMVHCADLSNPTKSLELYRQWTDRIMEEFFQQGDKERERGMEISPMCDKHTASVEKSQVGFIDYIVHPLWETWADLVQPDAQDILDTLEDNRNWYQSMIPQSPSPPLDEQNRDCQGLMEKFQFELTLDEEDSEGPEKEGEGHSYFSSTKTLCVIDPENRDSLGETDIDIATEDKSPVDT
Sequence of S133D-PDE4D5 (Q08499 1-745 isoform Q08499-6 S133D): as the sequence (Q08499 1-745 isoform Q08499-6) above, with S133D counted along it
Sequence of Ser651Asp-PDE4D5 (Q08499 1-745 isoform Q08499-6 S651D): as the sequence (Q08499 1-745 isoform Q08499-6) above, with S651D counted along it

SMILES: O=C(O)c1ccc(/C=C2\SC(=S)N(c3cccc(C(F)(F)F)c3)C2=O)cc1 [CFTRINH172, reference compound]
PGE2-induced membrane depolarization (CFTR; CFTR inhibitor 100 µM): reversed

activation of PDE4C3 (PDE4C3): activates | mode of action on cAMP hydrolysis by PDE4D5 (human long form PDE4D5): reversible, noncompetitive activator | increase in activity over basal levels (human long form PDE4D5; maximally effective concentrations of MR-L2): ~60% | activation of short PDE4 isoforms [6]: did not activate | activation of truncated core catalytic domain of PDE4D [7]: does not activate | activation of S126D:S133D-PDE4D5 (S126D:S133D-PDE4D5): partially restore sensitivity | activation of PDE4B1 (PDE4B1): activates
SMILES: CCc1nc(-c2ccc(Cl)c(F)c2)nn1CC(=O)NCc1cc(Cl)cc(Cl)c1 [MR-L2, 2-(3-(4-chloro-3-fluorophenyl)-5-ethyl-1H-1,2,4-triazol-1-yl)-N-(3,5-dichlorobenzyl)acetamide]
PGE2-stimulated cystogenesis of OX161 cells (OX161 cells; concentration-dependent): attenuated | cell viability [1]: without adversely affecting cell viability | number of cysts formed in 3D culture ([2]; unstimulated (spontaneous cyst formation)): clearly suppressed the number of cysts | number of cysts formed in 3D culture ([2]; vasopressin-treated (10 nM)): clearly suppressed the number of cysts | PGE2-stimulated cyst formation (MDCK cells [3]; MR-L2 3 µM, incremental PGE2 concentrations): suppressed | forskolin-induced cyst formation (MDCK cells [3]; MR-L2 3 µM, incremental forskolin concentrations): suppressed forskolin-induced cyst formation | EC50 (MDCK cells [3]; read-out: EC50, suppression of PGE2-induced cyst formation, PGE2 300 nM): 1000 nM | PGE2-elicited CFTR activity (membrane depolarization) (CFTR; MR-L2 preincubation 40 min): clearly suppressed in a concentration-dependent manner | activation of Ser651Asp-PDE4D5 (Ser651Asp-PDE4D5): comparable increase in activity to that seen when employing wild-type PDE4D5 | activation of PDE4A4 (PDE4A4): slightly enhanced magnitude of activation | reduction in the ATP/DNA ratio (MDCK cells [4]): 15.6 ± 30% | activation of DD1-R499D-PDE4D5 (DD1-R499D-PDE4D5): complete loss of sensitivity to activation | effect on cell number (cytotoxicity) (MDCK cells [5]): no effect | activation of S133D-PDE4D5 (S133D-PDE4D5): activated by MR-L2 to a similar extent to wild-type PDE4D5 | intracellular cAMP elevation in response to forskolin (MDCK cells [8]; 1-h pretreatment with MR-L2, forskolin 3 µM): significantly suppressed cAMP elevation | extracellular level of cAMP (MDCK cells [8]; MR-L2 3 µM, 1 h before forskolin 3 µM): significantly reduced

SMILES: O=C(Nc1c(Cl)cncc1Cl)c1ccc(OC(F)F)c(OCC2CC2)c1 [roflumilast, reference compound]
effect on suppression of cystogenesis by MR-L2 (3 µM) (MDCK cells [3]; roflumilast 100 nM, PGE2 300 nM): interdict the suppression of cystogenesis | effect on suppression of forskolin-stimulated cAMP accumulation by MR-L2 (3 µM) (MDCK cells [8]; roflumilast 100 nM cotreatment, forskolin 3 µM): ablated the suppressive effect of MR-L2

SMILES: COc1ccc(C2CNC(=O)C2)cc1OC1CCCC1 (stereo not shown) [rolipram, reference compound]
cystogenesis of OX161 cells (OX161 cells; challenge with rolipram, 3D culture): enhanced | effect on agonist-driven (PGE2-induced) cyst formation (MDCK cells [3]; increasing concentrations of rolipram): exacerbates agonist-driven cyst formation in a concentration-dependent manner
